ChEMBL document CHEMBL2375313, “Synthesis, in vitro antitumor evaluation and DNA-binding study of novel tetrahydroquinolines and some derived tricyclic and tetracyclic ring systems” (Eur J Med Chem, 2013)
Calls of active or inactive are those of the source. No cut-off for these calls is given here.

How the values were obtained:
[1] = tested on: ACHN; assay: Cytotoxicity against human ACHN cells assessed as growth inhibition at 10 uM after 48 hrs by sulphorhodamine B assay; format: functional; details: read-out: GI
Method in brief: (§1)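 NCI-60 one-dose screen per the NCI Drug Evaluation Branch protocol. Cells given a single 10 µM concentration with 48 h continuous exposure. Growth estimated by sulphorhodamine B protein assay. Result expressed as percentage growth inhibition relative to untreated growth.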

[2] = tested on: RXF 393; assay: Cytotoxicity against human RXF393 cells assessed as growth inhibition at 10 uM after 48 hrs by sulphorhodamine B assay; format: functional; details: RXF 393, 48 h, read-out: GI; method in brief: as §1
[3] = Cytotoxicity against human CNS cancer cells after 48 hrs by sulphorhodamine B assay; format: functional; details: Cancer cell lines
[4] = Cytotoxicity against human prostate cancer cells after 48 hrs by sulphorhodamine B assay; format: functional; details: Cancer cell lines
[5] = Cytotoxicity against human non-small cell lung cancer cells after 48 hrs by sulphorhodamine B assay; format: functional; details: Cancer cell lines
[6] = Cytotoxicity against human leukemia cells after 48 hrs by sulphorhodamine B assay; format: functional; details: Leukemia cell
[7] = Cytotoxicity against human colon cancer cells after 48 hrs by sulphorhodamine B assay; format: functional; details: Cancer cell lines
[8] = Cytotoxicity against human ovarian cancer cells after 48 hrs by sulphorhodamine B assay; format: functional; details: Cancer cell lines
[9] = Cytotoxicity against human breast cancer cells after 48 hrs by sulphorhodamine B assay; format: functional; details: Cancer cell lines
[10] = tested on: SF-295; assay: Cytotoxicity against human SF295 cells assessed as growth inhibition at 10 uM after 48 hrs by sulphorhodamine B assay; format: functional; details: SF-295, 48 h, read-out: GI; method in brief: as §1
[11] = tested on: MDA-MB-435; assay: Cytotoxicity against human MDA-MB-435 cells assessed as growth inhibition at 10 uM after 48 hrs by sulphorhodamine B assay; format: functional; details: MDA-MB-435, 48 h, read-out: GI; method in brief: as §1
[12] = tested on: SNB-19; assay: Cytotoxicity against human SNB19 cells assessed as growth inhibition at 10 uM after 48 hrs by sulphorhodamine B assay; format: functional; details: SNB-19, 48 h, read-out: GI; method in brief: as §1
[13] = Cytotoxicity against human renal cancer cells after 48 hrs by sulphorhodamine B assay; format: functional; details: Cancer cell lines
[14] = tested on: HL-60(TB); assay: Cytotoxicity against human HL-60(TB) cells assessed as growth inhibition at 10 uM after 48 hrs by sulphorhodamine B assay; format: functional; details: HL-60, 48 h, read-out: GI
Method in brief: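 NCI-60 one-dose primary screen run to the Drug Evaluation Branch protocol. Cells are exposed to a single 10 µM concentration for 48 h continuously, and growth is read by SRB protein assay. Data are reported as percent growth of treated cells, expressed as % growth inhibition.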

[15] = tested on: NCI/ADR-RES; assay: Cytotoxicity against human NCI/ADR-RES cells assessed as growth inhibition at 10 uM after 48 hrs by sulphorhodamine B assay; format: functional; details: read-out: GI; method in brief: as §1
[16] = Binding affinity to DNA (unknown origin) at 5 mg/mL by RP-TLC plate analysis
Method in brief: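 Reversed-phase C18 TLC plates pre-developed in methanol/water 8:2. Compound spotted at origin (5 mg/mL in methanol), then DNA (1 mg/mL in water/methanol 8:2) applied at the same spot. Plates developed in the same eluent; DNA located by anisaldehyde spray (blue). Ethidium bromide as positive control.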

[17] = Cytotoxicity against human melanoma cells after 48 hrs by sulphorhodamine B assay; format: functional; details: Melanoma cell
[18] = read-out: LC50 (the source's name)

## CC1CCCc2c1nc1nc(SCC(=O)c3ccccc3)nc(N)c1c2-c1ccc(Cl)cc1 (stereo not drawn)
[1]
  inhibition of growth at 10 µM: 29.3%
[2]
  inhibition of growth at 10 µM: 62.2%
[3]
  GI50: 62.3 µM
  LC50: > 100 µM
  TGI: 84.1 µM
[4]
  GI50: 75.5 µM
  LC50: > 100 µM
  TGI: > 100 µM
[5]
  GI50: 46.1 µM
  TGI: > 100 µM
[5]; [18]
  CC50: > 100 µM
[6]
  GI50: 34.7 µM
  LC50: 93.3 µM
  TGI: 65.1 µM
[7]
  GI50: > 100 µM
  TGI: 86.5 µM
[7]; [18]
  CC50: > 100 µM
[8]
  GI50: 80.6 µM
  TGI: 95.5 µM
[8]; [18]
  CC50: > 100 µM
[9]
  GI50: 79.3 µM
  TGI: 89.6 µM
[9]; [18]
  CC50: > 100 µM
[10]
  inhibition of growth at 10 µM: 23.9%
[11]
  inhibition of growth at 10 µM: 13%
[12]
  inhibition of growth at 10 µM: < 10%
[13]
  GI50: 51.8 µM
  LC50: > 100 µM
  TGI: > 100 µM
[14]
  inhibition of growth at 10 µM: 22%
[15]
  inhibition of growth at 10 µM: 12.8%
[16]
  Activity: Active
[17]
  GI50: 58 µM
  TGI: > 100 µM
[17]; [18]
  CC50: > 100 µM

## CCSc1nc(N)c2c(-c3ccc(Cl)cc3)c3c(nc2n1)C(C)CCC3 (stereo not drawn)
[1]
  inhibition of growth at 10 µM: 30.8%
[2]
  inhibition of growth at 10 µM: 26.6%
[10]
  inhibition of growth at 10 µM: < 10%
[11]
  inhibition of growth at 10 µM: 14.5%
[12]
  inhibition of growth at 10 µM: < 10%
[14]
  inhibition of growth at 10 µM: < 10%
[15]
  inhibition of growth at 10 µM: 12.8%
[16]
  Activity: Active
